Hits are enriched below; roughly 3.3% of the tested compounds scored in any of these assays.
C2C12 statin – suppressors of simvastatin-induced myotoxicity in C2C12 myotubes. ATP luminescence, 48 h; scaled: DMSO 0, geranylgeraniol control 100. rescue of ATP level, % at 7.49 µM. 0.78% of 330,000 active. AID 602340;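 active = mean ATP rescue above about 67%, or every replicate alone reaching that limit, limit read from the data, passing the limit was not always enough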;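 also: myotubes were challenged with 10 µM simvastatin during compound exposure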
XiGFP reactiv – activators of X-chromosome reactivation in mouse fibroblasts | AID 743238 | activation, % at 7.58 µM | 0.055% of 360,000 active | XiGFP mouse fibroblasts, % GFP-positive cells imaging, 3 d; cells co-treated with 5-aza-dC sensitizer; scaled so ellipticine positive control = 100%;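 active = mean normalized replicate activation at least 10% and every replicate at or above 10%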;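 also: 0% = median of on-plate neutral control wells and 100% = ellipticine 6 µM median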
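material = 68-5-11 XiGFP fibroblast line | medium = DMEM plus 5-aza-dC sensitizer | schedule = 3 days compound exposure | benchmarks = positive control ellipticine, 6 µM final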
DENV2 CPE – DENV2-induced cell death inhibition | DENV2-infected cells, cytopathic effect rescue, plate reader | CPE inhibition, % at 9.99 µM | 1.7% of 350,000 active; in the data active = CPE inhibition above about 20%, passing the limit was not always enough; tested in BHK-21 cells;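 also: 0% = median of neutral control wells and 100% = median of positive control wells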
PglD DTNB – inhibitors of Campylobacter jejuni PglD acetyltransferase. purified PglD enzyme, DTNB colorimetric CoA detection. inhibition, % at 12.5 µM. 0.098% of 360,000 active. AID 602405; in the data active = inhibition above about 16%, passing the limit was not always enough
FGF22 binding-1 – FGF22 (human) thermal shift binding. recombinant FGF22 thermal shift, SYPRO orange fluorescence; percent of sucrose octasulfate shift, DMSO zero. activity (Tm shift, normalised), % at 9.99 µM. 1.5% of 340,000 active. AID 651658;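 active = mean Tm shift, scaled 0 neutral to 100 positive control, at about 1.3% or above, every replicate too, limit read from the data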
Target sequence (Q9HCT0 whole entry, looked up): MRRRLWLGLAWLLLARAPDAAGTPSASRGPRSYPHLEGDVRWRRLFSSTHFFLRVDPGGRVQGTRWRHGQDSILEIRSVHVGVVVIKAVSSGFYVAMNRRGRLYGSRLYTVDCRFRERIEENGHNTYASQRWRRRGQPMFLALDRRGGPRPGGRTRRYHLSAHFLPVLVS
E-sel inducer – induces E-selectin expression in human endothelial cells | HUVEC E-selectin immunofluorescence imaging; normalized: neutral wells 0, TNF-alpha wells 100 | activation, % at 7.58 µM | 0.37% of 260,000 active;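 active = mean E-selectin-positive cell signal at least 10% of the positive control, reached in at least 60% of replicates, without over 20% cell loss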
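Test system: HUVEC | Signal: Immunofluorescence imaging | Read-out: Percent E-selectin-positive cells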
FGF22 binding-2 – binds human FGF22 shifting its melting temperature; shares compounds with FGF22 binding-1; recombinant FGF22 thermal shift, SYPRO orange fluorescence; thermal shift activity, °C (ΔTm) at 38 µM; 2% of 1,000 active; AID 720646;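 active = fitted rise in melting shift crosses a set limit at or below the top valid dose tested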
FGF22 TSA DP – binders of human FGF22 by thermal shift; 50 tested, under 10 active; Thermal shift assay, SYPRO orange, melting temperature shift; Tm shift (activity), % at 38 µM; shares compounds with FGF22 binding-1; AID 743017;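 active = compounds whose fitted dose curve of melting temperature shift rises past a set threshold within the tested doses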
SYPRO no-protein – compound-only SYPRO artifact for FGF22 binders; 2% of 1,000 active; shares compounds with FGF22 binding-1; AID 743019; compound-only SYPRO orange thermal shift counter-screen, no protein; AC50, µM (titrated, usually from 38 µM);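 active = rising signal whose fitted curve reaches the 0.54 level within the top valid dose, showing a melting point, actives reach about 13 µM in these data; inactive = the rest, including activity in the opposite direction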; also: value is where the raw curve crosses a fixed level and not half-maximal
* hit, by the source's call; [ ] = another dose, or the depositor's remark.

What do the screens show for `COc1cc2cc(CCOC(=O)CCCC(=O)O)oc(=O)c2cc1OC`?
C2C12 statin: 0.2; XiGFP reactiv: -0.1; DENV2 CPE: -7.4; PglD DTNB: 0.5; FGF22 binding-1: -0.2; E-sel inducer: 0.2

What do the screens show for `CN(Cc1cn(C)nc1-c1ccccc1F)Cc1nccn1C`?
C2C12 statin: -2.2; XiGFP reactiv: 0.1; DENV2 CPE: 3.8; PglD DTNB: -0.3; FGF22 binding-1: 0.2

What do the screens show for `COc1ccc(/C(=N\Nc2ccccc2C(=O)O)c2ccccc2)cc1`?
XiGFP reactiv: 0.1; DENV2 CPE: -1.7; FGF22 binding-1: 1.8*; E-sel inducer: 0.0; FGF22 binding-2: 0.189; SYPRO no-protein: inactive

Results for COc1ccc(NC(=O)N(C)C[C@@H]2Oc3ccc(NC(=O)Cc4ccccc4)cc3C(=O)N([C@H](C)CO)C[C@H]2C)cc1 ?
C2C12 statin: -5.5; XiGFP reactiv: -1.2; DENV2 CPE: -3.8; PglD DTNB: 0.7; FGF22 binding-1: 1.5*; E-sel inducer: 0.0; FGF22 binding-2: 0.097[42 µM]; SYPRO no-protein: inactive

What do the screens show for `CC(C)C#Cc1cnc2c(c1)C(=O)N([C@H](C)CO)C[C@@H](C)[C@H](CN(C)Cc1ccccn1)O2`?
C2C12 statin: 35.4; XiGFP reactiv: -0.4; DENV2 CPE: 10.4; PglD DTNB: 1.8; FGF22 binding-1: 0.0; E-sel inducer: -4.8

Results for COc1ccc(C(=O)N2C[C@@H]3[C@H](c4ccccc42)[C@@H](CO)N3Cc2ccccc2)cc1 ?
C2C12 statin: 12.0; XiGFP reactiv: 0.1; DENV2 CPE: -4.1; PglD DTNB: -2.7; FGF22 binding-1: 1.3*; E-sel inducer: -0.3; FGF22 binding-2: 0.123[42 µM]; SYPRO no-protein: inactive

What do the screens show for `COc1ccc2c3c(n(C)c2c1)[C@@H](CO)N(C)CC31CN(C(=O)C2CCC2)C1`?
XiGFP reactiv: 0.0; DENV2 CPE: -6.5; FGF22 binding-1: 0.0; E-sel inducer: 0.3

Results for Cc1noc(C)c1NC(=O)Nc1ccc2c(c1)CC(=O)N([C@H](C)CO)C[C@H](C)[C@H](CN(C)Cc1ccc3c(c1)OCO3)O2 ?
C2C12 statin: -5.5; XiGFP reactiv: 0.4; DENV2 CPE: -10.5; PglD DTNB: 0.5; FGF22 binding-1: 0.0

Results for C[C@H]1CN([C@@H](C)CO)C(=O)Cc2cc(NC(=O)c3ccncc3)ccc2O[C@@H]1CN(C)C(=O)Nc1cccc2ccccc12 ?
C2C12 statin: inconclusive; XiGFP reactiv: 0.0; DENV2 CPE: 7.3; PglD DTNB: 8.0; FGF22 binding-1: -0.2; E-sel inducer: 0.1

How did Cc1cc(C(=O)Nc2cccc3c2O[C@@H](CN(C)C(=O)NC2CCCCC2)[C@@H](C)CN([C@H](C)CO)C3=O)n(C)n1 do in these assays?
C2C12 statin: -5.7; XiGFP reactiv: 0.1; DENV2 CPE: 15.8; PglD DTNB: 1.7; FGF22 binding-1: 31.9*; E-sel inducer: 0.0; FGF22 binding-2: 0.009; SYPRO no-protein: inactive

What do the screens show for `COc1ccc(Br)cc1S(=O)(=O)Nc1ncccc1C`?
XiGFP reactiv: -0.1; DENV2 CPE: 7.9; FGF22 binding-1: 1.5*; FGF22 binding-2: 0.057; SYPRO no-protein: inactive

Results for C[C@H](CO)N1C[C@H](C)[C@@H](CN(C)CC2CC2)Oc2ccc(NS(=O)(=O)c3cccs3)cc2C1=O ?
C2C12 statin: 16.3; XiGFP reactiv: 0.1; DENV2 CPE: 10.4; PglD DTNB: -0.9; FGF22 binding-1: 5.2*; E-sel inducer: 0.2; FGF22 binding-2: 0.096[42 µM]; SYPRO no-protein: inactive

How did CCOCCCNS(=O)(=O)c1ccc(NC(=O)c2ccccc2)cc1 do in these assays?
C2C12 statin: -2.5; DENV2 CPE: 1.4; PglD DTNB: 4.3; FGF22 binding-1: 1.8*; FGF22 binding-2: 0.028; SYPRO no-protein: inactive

Results for O=C(C1CCOCC1)N1C[C@@H]2[C@H](c3ccccc31)[C@@H](CO)N2Cc1ccccc1 ?
C2C12 statin: -13.7; XiGFP reactiv: -0.1; PglD DTNB: 1.9; FGF22 binding-1: 1.5*; E-sel inducer: 0.4; FGF22 binding-2: -0.021[42 µM]; SYPRO no-protein: inactive

What do the screens show for `S=C(Nc1ccc(N2CCOCC2)cc1)Nc1ccc2snnc2c1`?
XiGFP reactiv: -0.1; DENV2 CPE: 1.9; FGF22 binding-1: 1.6*; FGF22 binding-2: -0.226; SYPRO no-protein: inactive

What do the screens show for `COc1ccc(-c2nc(-c3ccc(O)cc3O)cs2)cc1OC`?
C2C12 statin: -6.1; XiGFP reactiv: 0.0; DENV2 CPE: -4.1; PglD DTNB: 6.4; FGF22 binding-1: 2.5*; E-sel inducer: 0.1; FGF22 binding-2: 0.108; FGF22 TSA DP: 0.2; SYPRO no-protein: inactive

What do the screens show for `Cc1ccc(-c2ccc([C@@H]3[C@@H](CO)N4C(=O)CN(C(=O)c5ccc(F)cc5)C[C@H]34)cc2)cc1`?
XiGFP reactiv: 0.1; DENV2 CPE: inconclusive; FGF22 binding-1: 1.2*; E-sel inducer: -0.6; FGF22 binding-2: -0.125; SYPRO no-protein: inactive

What do the screens show for `Cc1nc2ccc(S(=O)(=O)NCC(=O)N3CCc4ccccc4C3)cc2s1`?
C2C12 statin: 1.4; PglD DTNB: -0.6

Results for CC(C)NC(C(=O)Nc1cc(Cl)cc(Cl)c1)c1ccccc1 (configuration not stated) ?
C2C12 statin: 22.3; PglD DTNB: -6.8

Results for Cc1noc(C)c1NC(=O)Nc1ccc2c(c1)C(=O)N([C@@H](C)CO)C[C@@H](C)[C@H](CN(C)Cc1ccc(Cl)c(Cl)c1)OCCCC[C@H](C)O2 ?
XiGFP reactiv: 0.0; DENV2 CPE: 1.6; PglD DTNB: 0.5; FGF22 binding-1: 0.5; E-sel inducer: -0.1

How did COc1cc(CNc2nnnn2C)ccc1OCc1ccc(F)cc1Cl do in these assays?
XiGFP reactiv: 0.0; DENV2 CPE: inconclusive; PglD DTNB: 0.8; FGF22 binding-1: -0.6; E-sel inducer: -0.1

How did Cc1c(C(=O)Nc2cnccn2)oc2ccccc12 do in these assays?
C2C12 statin: -89.2; DENV2 CPE: -0.6; PglD DTNB: -2.6; FGF22 binding-1: 0.3
